ChEMBL document CHEMBL1149195, “N,N-dialkyl-2-phenylindol-3-ylglyoxylamides. A new class of potent and selective ligands at the peripheral benzodiazepine receptor” (J Med Chem, 2004)

Key:
Translocator protein = Translocator protein (Rattus norvegicus, UniProt P16257); assay: Binding affinity to peripheral benzodiazepine receptors using [3H]-PK11195 radioligand in rat kidney mitochondrial membrane; format: cell membranes
[1] = target: GABA-A receptor; anion channel (Rattus norvegicus) (UniProt O09028+P15431+P18506+P18508+P19969+P20236+P23574+P23576+P28471+P28473+P30191+P62813+P63079+P63138+Q91ZM7+Q9ES14); assay: Percent inhibition of rat benzodiazepine receptor assayed using [3H]-flumazenil radioligand at 10 um concentration; format: protein-complex assay
Procedure, shortened: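 Displacement of [3H]flumazenil specific binding in rat brain membranes by test compound at fixed 10 µM; percent inhibition as mean ± SEM of five determinations.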

[2] = target: T1, Cholesterol side-chain cleavage enzyme, mitochondrial (Rattus norvegicus, UniProt P14137); assay: Stimulation of pregnenolone formation from rat C6 glioma cells; format: functional, cell-based; parameters: concentration or dose not given beside the values
T1 sequence (P14137 whole entry): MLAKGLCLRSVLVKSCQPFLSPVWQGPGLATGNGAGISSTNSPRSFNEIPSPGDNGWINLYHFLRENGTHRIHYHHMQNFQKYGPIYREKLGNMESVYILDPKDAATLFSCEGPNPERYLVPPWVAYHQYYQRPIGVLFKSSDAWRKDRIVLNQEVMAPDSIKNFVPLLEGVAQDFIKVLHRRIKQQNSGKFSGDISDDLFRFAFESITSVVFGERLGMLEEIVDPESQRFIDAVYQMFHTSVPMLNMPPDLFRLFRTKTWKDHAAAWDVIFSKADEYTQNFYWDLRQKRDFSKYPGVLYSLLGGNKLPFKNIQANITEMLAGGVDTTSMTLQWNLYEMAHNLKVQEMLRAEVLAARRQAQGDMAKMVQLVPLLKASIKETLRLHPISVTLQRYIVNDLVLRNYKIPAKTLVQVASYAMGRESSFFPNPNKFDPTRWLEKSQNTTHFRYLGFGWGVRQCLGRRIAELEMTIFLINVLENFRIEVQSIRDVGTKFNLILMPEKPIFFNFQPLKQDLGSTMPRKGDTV
Procedure, shortened: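 Rat C6 glioma cells exposed to compound for 2 h at 37 °C; pregnenolone measured by radioimmunoassay and expressed as % increase over control; mean ± SEM of at least three determinations.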

Translocator protein, sequence (P16257 whole entry, looked up): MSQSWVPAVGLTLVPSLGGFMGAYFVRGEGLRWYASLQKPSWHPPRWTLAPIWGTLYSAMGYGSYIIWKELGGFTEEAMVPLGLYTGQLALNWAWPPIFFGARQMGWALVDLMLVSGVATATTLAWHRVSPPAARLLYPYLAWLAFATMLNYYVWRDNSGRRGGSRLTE

SMILES | Ki (Translocator protein) | inhibition [1] | Activity [2]
CC(C)N(C(=O)C(=O)c1c(-c2ccccc2)[nH]c2ccccc12)C(C)C | 103 nM | 4% | 
CCCCCN(CCCCC)C(=O)C(=O)c1c(-c2ccccc2)[nH]c2ccccc12 | 16 nM | 3% | 35%
CCCN(CCC)C(=O)C(=O)c1c(-c2ccc(C)cc2)[nH]c2ccccc12 |  | 7% | 148%
CCCCN(CCCC)C(=O)C(=O)c1c(-c2ccc(Cl)cc2)[nH]c2ccc(Cl)cc12 | 1.9 nM | 0% | 147%
CCCN(CCC)C(=O)C(=O)c1c(-c2ccccc2)[nH]c2ccccc12 |  | 16% | 8%
CCCCN(CCCC)C(=O)C(=O)c1c(-c2ccc(Cl)cc2)[nH]c2ccccc12 | 1 nM | 0% | 55%
O=C(C(=O)N1CCCCC1)c1c(-c2ccccc2)[nH]c2ccccc12 | 665 nM | 3% | 
CCCCNC(=O)C(=O)c1c(-c2ccccc2)[nH]c2ccccc12 | 1170 nM | 12% | 
CCCCCCN(CCCCCC)C(=O)C(=O)c1c(-c2ccc(Cl)cc2)[nH]c2ccc(Cl)cc12 | 5.8 nM | 3% | 166%
CCCCCCN(CCCCCC)C(=O)C(=O)c1c(-c2ccc(C)cc2)[nH]c2ccccc12 | 1.6 nM | 6% | 77%
CCN(CC)C(=O)C(=O)c1c(-c2ccccc2)[nH]c2ccccc12 | 43 nM | 6% | 
O=C(C(=O)N1CCCCCC1)c1c(-c2ccccc2)[nH]c2ccccc12 | 33 nM | 5% | 
CCCCN(CCCC)C(=O)C(=O)c1c(-c2ccccc2)[nH]c2ccccc12 | 7.5 nM | 3% | 23%
CCCCCCN(CCCCCC)C(=O)C(=O)c1c(-c2ccccc2)[nH]c2ccc(Cl)cc12 | 58.4 nM | 3% | 31%
CCCCN(CCCC)C(=O)C(=O)c1c(-c2ccccc2)[nH]c2ccc(Cl)cc12 | 4.91 nM | 13% | 5%
CCC(C)N(C(=O)C(=O)c1c(-c2ccccc2)[nH]c2ccccc12)C(C)CC (stereo unspecified) | 17 nM | 5% | 10%
CCCN(CCC)C(=O)Cc1c(-c2ccc(Cl)cc2)nc2ccc(Cl)cn12 [ALPIDEM] | 7 nM | 28% | 
CCCCCCN(CCCCCC)C(=O)C(=O)c1c(-c2ccc(Cl)cc2)[nH]c2ccccc12 | 0.55 nM | 4% | 109%
CCCN(CCC)C(=O)C(=O)c1c(-c2ccc(Cl)cc2)[nH]c2ccccc12 | 4.65 nM | 14% | 40%
CCCCN(CCCC)C(=O)C(=O)c1c(-c2ccc(F)cc2)[nH]c2ccccc12 |  | 0% | 26%
O=C(C(=O)N1CCCC1)c1c(-c2ccccc2)[nH]c2ccccc12 | 2400 nM | 4% | 
CCCN(CCC)C(=O)C(=O)c1c(-c2ccc(Cl)cc2)[nH]c2ccc(Cl)cc12 | 0.62 nM | 5% | 49%
CCCCCCN(CCCCCC)C(=O)C(=O)c1c(-c2ccccc2)[nH]c2ccccc12 |  | 10% | 30%
CCCN(CCC)C(=O)C(=O)c1c(-c2ccc(F)cc2)[nH]c2ccccc12 | 4.28 nM | 4% | 20%
CCCCCCN(CCCCCC)C(=O)C(=O)c1c(-c2ccc(F)cc2)[nH]c2ccccc12 | 0.37 nM | 0% | 62%
CCCN(CCC)C(=O)C(=O)c1c(-c2ccccc2)[nH]c2ccc(Cl)cc12 | 2.8 nM | 10% | 10%
CCCCN(CCCC)C(=O)C(=O)c1c(-c2ccc(C)cc2)[nH]c2ccccc12 | 3.8 nM | 11% | 58%
CCCNC(=O)C(=O)c1c(-c2ccccc2)[nH]c2ccccc12 | 815 nM |  | 
